In ChEMBL document CHEMBL1123716, “Synthesis and tumor uptake of 5-halo-1-(2'-fluoro-2'-deoxy-beta-D-ribofuranosyl)[2-14C]uracils” (J Med Chem, 1987):
Where “and” joins values, the source holds several entries; their conditions need not be identical. Equal values may be shown once.

Experiments:
Mus musculus [1] = assay: Tissue distribution in BDF1 female mice bearing an implanted lewis lung tumor after intravenous injection in muscle at 0.25 h.; assay type: ADME, organism-based; conditions: in vivo
In short: (§1)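 Female BDF₁ mice (18–20 g) carrying transplanted Lewis lung tumor received 23–193 kBq of the [2-¹⁴C]-labeled nucleoside in normal saline via tail vein. The compound was stored as a dry film and reconstituted just before use. Animals were killed at set times, and tissue ¹⁴C was measured by combustion and liquid scintillation. Values are mean ± SD % injected dose per gram of wet tissue, n = 6.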

Mus musculus [2] = assay: Tissue distribution in BDF1 female mice bearing an implanted lewis lung tumor after intravenous injection in muscle at 0.5 h.; assay type: ADME, organism-based; conditions: in vivo; in short: as §1
Mus musculus [3] = assay: Tissue distribution in BDF1 female mice bearing an implanted lewis lung tumor after intravenous injection in skin at 1 h.; assay type: ADME, organism-based, Skin of body; conditions: in vivo; in short: as §1
Mus musculus [4] = assay: Tissue distribution in BDF1 female mice bearing an implanted lewis lung tumor after intravenous injection in spleen at 0.5 h.; assay type: ADME, organism-based; conditions: in vivo; in short: as §1
Mus musculus [5] = assay: Tissue distribution in BDF1 female mice bearing an implanted lewis lung tumor after intravenous injection in bone at 8 h.; assay type: ADME, organism-based; conditions: in vivo
In short: (§2)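 Female BDF1 mice (18–20 g) with implanted Lewis lung tumor received the 2-14C compound by tail vein, 23–193 kBq in normal saline, reconstituted from a dry film just before use. Animals were killed at set times and tissues taken for 14C counting by combustion and liquid scintillation. Values are percent injected dose per gram wet tissue, mean ± standard deviation, six animals.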

Mus musculus [6] = assay: Tissue distribution in BDF1 female mice bearing an implanted lewis lung tumor after intravenous injection in git(Section of intestine) at 0.25 h.; assay type: ADME, organism-based; conditions: in vivo; in short: as §2
Mus musculus [7] = assay: Tissue distribution in BDF1 female mice bearing an implanted lewis lung tumor after intravenous injection in git(Section of intestine) at 0.5 h.; assay type: ADME, organism-based; conditions: in vivo; in short: as §2
Mus musculus [8] = assay: Tissue distribution in BDF1 female mice bearing an implanted lewis lung tumor after intravenous injection in git(Section of intestine) at 24 h.; assay type: ADME, organism-based; conditions: in vivo; in short: as §2
Mus musculus [9] = assay: Tissue distribution in BDF1 female mice bearing an implanted lewis lung tumor after intravenous injection in bone at 0.25 h.; assay type: ADME, organism-based; conditions: in vivo; in short: as §2
Mus musculus [10] = assay: Tissue distribution in BDF1 female mice bearing an implanted lewis lung tumor after intravenous injection in heart at 2 h.; assay type: ADME, organism-based; conditions: in vivo; in short: as §2
Mus musculus [11] = assay: Tissue distribution in BDF1 female mice bearing an implanted lewis lung tumor after intravenous injection in heart at 24 h.; assay type: ADME, organism-based; conditions: in vivo; in short: as §2
Mus musculus [12] = assay: Tissue distribution in BDF1 female mice bearing an implanted lewis lung tumor after intravenous injection in heart at 4 h.; assay type: ADME, organism-based; conditions: in vivo; in short: as §2
Mus musculus [13] = assay: Tissue distribution in BDF1 female mice bearing an implanted lewis lung tumor after intravenous injection in kidney at 2 h.; assay type: ADME, organism-based; conditions: in vivo; in short: as §2
Mus musculus [14] = assay: Tissue distribution in BDF1 female mice bearing an implanted lewis lung tumor after intravenous injection in liver at 0.5 h.; assay type: ADME, organism-based; conditions: in vivo; in short: as §1
Mus musculus [15] = assay: Tissue distribution in BDF1 female mice bearing an implanted lewis lung tumor after intravenous injection in liver at 1 h.; assay type: ADME, organism-based; conditions: in vivo; in short: as §1
Mus musculus [16] = assay: Tissue distribution in BDF1 female mice bearing an implanted lewis lung tumor after intravenous injection in liver at 2 h.; assay type: ADME, organism-based; conditions: in vivo; in short: as §1
Mus musculus [17] = assay: Tissue distribution in BDF1 female mice bearing an implanted lewis lung tumor after intravenous injection in liver at 24 h.; assay type: ADME, organism-based; conditions: in vivo; in short: as §1
Mus musculus [18] = assay: Tissue distribution in BDF1 female mice bearing an implanted lewis lung tumor after intravenous injection in liver at 4 h.; assay type: ADME, organism-based; conditions: in vivo; in short: as §1
Mus musculus [19] = assay: Tissue distribution in BDF1 female mice bearing an implanted lewis lung tumor after intravenous injection in liver at 8 h.; assay type: ADME, organism-based; conditions: in vivo; in short: as §1
Mus musculus [20] = assay: Tissue distribution in BDF1 female mice bearing an implanted lewis lung tumor after intravenous injection in blood at 0.25 h; assay type: ADME, organism-based; conditions: in vivo; in short: as §2
Mus musculus [21] = assay: Tissue distribution in BDF1 female mice bearing an implanted lewis lung tumor after intravenous injection in blood at 0.5 h.; assay type: ADME, organism-based; conditions: in vivo; in short: as §2
Mus musculus [22] = assay: Tissue distribution in BDF1 female mice bearing an implanted lewis lung tumor after intravenous injection in blood at 4 h.; assay type: ADME, organism-based; conditions: in vivo; in short: as §2
Mus musculus [23] = assay: Tissue distribution in BDF1 female mice bearing an implanted lewis lung tumor after intravenous injection in blood at 8 h.; assay type: ADME, organism-based; conditions: in vivo; in short: as §2
Mus musculus [24] = assay: Tissue distribution in BDF1 female mice bearing an implanted lewis lung tumor after intravenous injection in spleen at 2 h.; assay type: ADME, organism-based; conditions: in vivo; in short: as §1
Mus musculus [25] = assay: Tissue distribution in BDF1 female mice bearing an implanted lewis lung tumor after intravenous injection in spleen at 4 h.; assay type: ADME, organism-based; conditions: in vivo; in short: as §1
Mus musculus [26] = assay: Tissue distribution in BDF1 female mice bearing an implanted lewis lung tumor after intravenous injection in tumor at 0.25 h.; assay type: ADME, organism-based; conditions: in vivo
In short: (§3)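 Female BDF1 mice (18–20 g) carrying a transplanted Lewis lung tumor were given 23–193 kBq of the [2-14C]-labelled nucleoside in normal saline by tail vein. Animals were killed at set times. Tissue 14C was counted by liquid scintillation, after combustion or directly. Values are percent of injected dose per gram wet tissue, as mean ± standard deviation of six animals.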

Mus musculus [27] = assay: Tissue distribution in BDF1 female mice bearing an implanted lewis lung tumor after intravenous injection in tumor at 1 h.; assay type: ADME, organism-based; conditions: in vivo; in short: as §3
Mus musculus [28] = assay: Tissue distribution in BDF1 female mice bearing an implanted lewis lung tumor after intravenous injection in tumor at 4 h.; assay type: ADME, organism-based; conditions: in vivo; in short: as §3
Mus musculus [29] = assay: Tissue distribution in BDF1 female mice bearing an implanted lewis lung tumor after intravenous injection in tumor at 8 h.; assay type: ADME, organism-based; conditions: in vivo; in short: as §3
Mus musculus [30] = assay: Radioactive constituent of other in urine at 8 hr time interval after intravenous injection into BDF1 female mice bearing lewis lung tumor; assay type: ADME, organism-based; conditions: in vivo
In short: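 Radiolabeled nucleoside given in normal saline by tail vein, 23–193 kBq per mouse, to female BDF1 mice (18–20 g) carrying transplanted Lewis lung tumor. Urine was collected when the animals were killed. Components were identified by reverse-phase HPLC with UV at 256 nm on urine spiked with reference compounds, matched to liquid scintillation counts of the eluate. Each is reported as a percent of total urine radioactivity.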

[31] = Total urine activity excreted at 2 hr was estimated from the measurement of loss of tissue activity; assay type: ADME, tissue-based
Mus musculus [32] = assay: Tissue distribution in BDF1 female mice bearing an implanted lewis lung tumor after intravenous injection in bone at 2 h.; assay type: ADME, organism-based; conditions: in vivo; in short: as §2
Mus musculus [33] = assay: Tissue distribution in BDF1 female mice bearing an implanted lewis lung tumor after intravenous injection in muscle at 8 h.; assay type: ADME, organism-based; conditions: in vivo; in short: as §1
Mus musculus [34] = assay: Tissue distribution in BDF1 female mice bearing an implanted lewis lung tumor after intravenous injection in lung at 8 h.; assay type: ADME, organism-based; conditions: in vivo; in short: as §1
Mus musculus [35] = assay: Tissue distribution in BDF1 female mice bearing an implanted lewis lung tumor after intravenous injection in blood at 24 h.; assay type: ADME, organism-based; conditions: in vivo; in short: as §2
Mus musculus [36] = assay: Tissue distribution in BDF1 female mice bearing an implanted lewis lung tumor after intravenous injection in kidney at 4 h.; assay type: ADME, organism-based; conditions: in vivo; in short: as §1
Mus musculus [37] = assay: Tissue distribution in BDF1 female mice bearing an implanted lewis lung tumor after intravenous injection in spleen at 0.25 h; assay type: ADME, organism-based; conditions: in vivo; in short: as §1
Mus musculus [38] = assay: Tissue distribution in BDF1 female mice bearing an implanted lewis lung tumor after intravenous injection in stomach at 0.25 h; assay type: ADME, organism-based; conditions: in vivo; in short: as §1
Mus musculus [39] = assay: Tissue distribution in BDF1 female mice bearing an implanted lewis lung tumor after intravenous injection in stomach at 0.5 h. Value in parentheses is organ to tumor ratio; assay type: ADME, organism-based; conditions: in vivo
In short: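 Female BDF₁ mice (18–20 g) with implanted Lewis lung tumor were given 23–193 kBq of the [2-¹⁴C] nucleoside in normal saline by tail vein. Tissue ¹⁴C was counted by combustion and liquid scintillation, with n = 6 per time point. The organ-to-tumor ratio was derived from the % injected dose per gram of wet tissue in the organ and in the tumor.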

| SMILES | Tissue distribution (Mus musculus [2]) | Tissue distribution (Mus musculus [3]) | Tissue distribution (Mus musculus [4]) | Tissue distribution (Mus musculus [5]) | Tissue distribution (Mus musculus [6]) | Tissue distribution (Mus musculus [7]) | Tissue distribution (Mus musculus [8]) | Tissue distribution (Mus musculus [10]) | Tissue distribution (Mus musculus [11]) | Tissue distribution (Mus musculus [12]) | Tissue distribution (Mus musculus [13]) | Tissue distribution (Mus musculus [14]) | Tissue distribution (Mus musculus [15]) | Tissue distribution (Mus musculus [16]) | Tissue distribution (Mus musculus [17]) | Tissue distribution (Mus musculus [18]) | Tissue distribution (Mus musculus [19]) | Tissue distribution (Mus musculus [20]) | Tissue distribution (Mus musculus [21]) | Tissue distribution (Mus musculus [22]) | other results |
| --- | --- | --- | --- | --- | --- | --- | --- | --- | --- | --- | --- | --- | --- | --- | --- | --- | --- | --- | --- | --- | --- |
| O=c1[nH]c(=O)n([C@H]2O[C@@H](CO)[C@H](O)[C@H]2F)cc1F | 1.06 | 0.43 | 3.77 | 0.03 | 3.35 | 1.59 | 0.01 | 0.08 | 0.005 | 0.02 | 0.84 | 1.54 | 0.53 | 0.08 | 0.005 | 0.02 | 0.01 | 3.49 | 1.59 | 0.02 | Tissue distribution (Mus musculus [1]): 2.48; Tissue distribution (Mus musculus [9]): 1.69; Tissue distribution (Mus musculus [23]): 0.01; Tissue distribution (Mus musculus [24]): 0.29; Tissue distribution (Mus musculus [25]): 0.18; Tissue distribution (Mus musculus [26]): 5.26; Tissue distribution (Mus musculus [27]): 2.24; Tissue distribution (Mus musculus [28]): 0.16; Tissue distribution (Mus musculus [29]): 0.05; Total radioactivity (Mus musculus [30]): 38.6%; Total urine activity [31]: 30%; Tissue distribution (Mus musculus [32]): 0.11; Tissue distribution (Mus musculus [33]): 0.01; Tissue distribution (Mus musculus [34]): 0.01; Tissue distribution (Mus musculus [35]): 0.01; Tissue distribution (Mus musculus [36]): 0.08 |
| O=c1[nH]c(=O)n([C@H]2O[C@@H](CO)[C@H](O)[C@H]2F)cc1Cl | 0.78 | 0.36 | 1.08 | 0.02 | 1.91 | 1.02 | 0.02 | 0.17 | 0.02 | 0.06 | 1.6 | 1.43 | 0.47 and 0.6 | 0.15 | 0.02 | 0.05 | 0.03 | 3.54 | 1.82 | 0.06 | Tissue distribution (Mus musculus [37]): 2.12; Tissue distribution (Mus musculus [23]): 0.03; Tissue distribution (Mus musculus [24]): 0.34; Tissue distribution (Mus musculus [25]): 0.17; Tissue distribution (Mus musculus [38]): 1.41; Tissue distribution (Mus musculus [39]): 0.75; Tissue distribution (Mus musculus [26]): 2.62; Tissue distribution (Mus musculus [28]): 0.23; Tissue distribution (Mus musculus [29]): 0.07; Tissue distribution (Mus musculus [32]): 0.08; Tissue distribution (Mus musculus [33]): 0.03; Tissue distribution (Mus musculus [34]): 0.03; Tissue distribution (Mus musculus [35]): 0.01; Tissue distribution (Mus musculus [36]): 0.33 |
